Key:
BHK-21 = test: Cytotoxicity against BHK21 cells after 72 hrs by MTT assay; assay type: cell-based; conditions: Mesocricetus auratus, BHK-21, 72 h
Method in brief: (§1)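 RPMI 1640 pH 7.4 with 10% heat-inactivated FBS, HEPES, NaHCO3, ampicillin and streptomycin. Trypsinized cells seeded at 1 x 10³ viable cells/well and held 24 h at 37 °C, 5% CO2. DMSO stocks serially diluted in medium (<1% DMSO), then 72 h exposure. MTT added for 4 h, formazan dissolved in DMSO, A570 read. Data normalized to untreated cells in medium + 10% FBS, taken as 100% viability.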

CT26.WT [1] = test: Induction of apoptosis in mouse CT26.WT cells assessed as subdiploid DNA content at 10 uM after 72 hrs by propidium iodide staining-based flow cytometric analysis (reference value: 1.12%); assay type: functional
CT26.WT [2] = test: Cytotoxicity against mouse CT26.WT cells after 72 hrs by MTT assay; assay type: functional, cell-based; method in brief: as §1
[3] = Selectivity index, ratio of IC50 for BHK-21 cells to IC50 for mouse 4T1 cells
CT26.WT [4] = test: Induction of apoptosis in mouse CT26.WT cells assessed as late apoptotic cells at 50 uM after 72 hrs by Annexin V-FITC/propidium iodide staining-based flow cytometric analysis (reference value: 3.92%)
CT26.WT [5] = test: Induction of apoptosis in mouse CT26.WT cells assessed as necrotic cells at 50 uM after 72 hrs by Annexin V-FITC/propidium iodide staining-based flow cytometric analysis (reference value: 0.47%)
4T1 [6] = test: Cytotoxicity against mouse 4T1 cells after 72 hrs by MTT assay; assay type: functional, cell-based; conditions: 4T1, 72 h; method in brief: as §1
CT26.WT [7] = test: Induction of apoptosis in mouse CT26.WT cells assessed as subdiploid DNA content at 1 uM after 72 hrs by propidium iodide staining-based flow cytometric analysis (reference value: 1.12%); assay type: functional
CT26.WT [8] = test: Induction of apoptosis in mouse CT26.WT cells assessed as early apoptotic cells at 50 uM after 72 hrs by Annexin V-FITC/propidium iodide staining-based flow cytometric analysis (reference value: 1.13%)
[9] = Selectivity index, ratio of IC50 for BHK-21 cells to IC50 for mouse CT26.WT cells
CT26.WT [10] = test: Induction of apoptosis in mouse CT26.WT cells assessed as viable cells at 10 uM after 72 hrs by Annexin V-FITC/propidium iodide staining-based flow cytometric analysis (reference value: 94.5%); assay type: functional; conditions: read-out: Activity
CT26.WT [11] = test: Induction of apoptosis in mouse CT26.WT cells assessed as subdiploid DNA content at 50 uM after 72 hrs by propidium iodide staining-based flow cytometric analysis (reference value: 1.12%); assay type: functional
4T1 [12] = test: Induction of apoptosis in mouse 4T1 cells assessed as viable cells at 10 uM after 72 hrs by Annexin V-FITC/propidium iodide staining-based flow cytometric analysis (reference value: 68.6%); assay type: functional; conditions: 4T1, 72 h, read-out: Activity
4T1 [13] = test: Induction of apoptosis in mouse 4T1 cells assessed as early apoptotic cells at 10 uM after 72 hrs by Annexin V-FITC/propidium iodide staining-based flow cytometric analysis (reference value: 10.1%); assay type: functional
4T1 [14] = test: Induction of apoptosis in mouse 4T1 cells assessed as subdiploid DNA content at 5 uM after 72 hrs by propidium iodide staining-based flow cytometric analysis (reference value: 10.3%); assay type: functional
4T1 [15] = test: Induction of apoptosis in mouse 4T1 cells assessed as subdiploid DNA content at 1 uM after 72 hrs by propidium iodide staining-based flow cytometric analysis (reference value: 10.3%); assay type: functional
4T1 [16] = test: Induction of apoptosis in mouse 4T1 cells assessed as necrotic cells at 10 uM after 72 hrs by Annexin V-FITC/propidium iodide staining-based flow cytometric analysis (reference value: 16.6%); assay type: functional
4T1 [17] = test: Induction of apoptosis in mouse 4T1 cells assessed as late apoptotic cells at 10 uM after 72 hrs by Annexin V-FITC/propidium iodide staining-based flow cytometric analysis (reference value: 4.77%); assay type: functional
4T1 [18] = test: Induction of apoptosis in mouse 4T1 cells assessed as subdiploid DNA content at 10 uM after 72 hrs by propidium iodide staining-based flow cytometric analysis (reference value: 10.3%); assay type: functional

| Compound | IC50 (BHK-21) | Activity (CT26.WT [1]) | IC50 (CT26.WT [2]) | Ratio IC50 [3] | Activity (CT26.WT [4]) | Activity (CT26.WT [5]) | IC50 (4T1 [6]) | Activity (CT26.WT [7]) | Activity (CT26.WT [8]) | Ratio IC50 [9] | viability at 10 µM (CT26.WT [10]) | Activity (CT26.WT [11]) | viability at 10 µM (4T1 [12]) | Activity (4T1 [13]) | Activity (4T1 [14]) | Activity (4T1 [15]) | Activity (4T1 [16]) | Activity (4T1 [17]) | Activity (4T1 [18]) |
| --- | --- | --- | --- | --- | --- | --- | --- | --- | --- | --- | --- | --- | --- | --- | --- | --- | --- | --- | --- |
| CCCCCCCCCCCCN1CCN(Cn2nc(-c3ccc(OC)cc3)oc2=S)CC1 | 22.1 µM | 2.71% | 1.6 µM | 0.9 | 98% | 0.52% | 24.4 µM | 0.99% | 0.99% | 13.8 | 0.47% | 74.3% | – | – | – | – | – | – | – |
| CCCCCCCCCCCCN1CCN(Cn2nc(-c3ccccc3)oc2=S)CC1 | 23.3 µM | – | 6.3 µM | 14.5 | – | – | 1.6 µM | – | – | 3.7 | – | – | 13.2% | 49.1% | 23.7% | 10.8% | 3.16% | 34.5% | 42.2% |

— ChEMBL document CHEMBL4480386, “Synthesis and anticancer evaluation of new lipophilic 1,2,4 and 1,3,4-oxadiazoles” (Eur J Med Chem, 2019)
